Results reported in ChEMBL document CHEMBL3120077, “Synthesis, structure-activity relationship of iodinated-4-aryloxymethyl-coumarins as potential anti-cancer and anti-mycobacterial agents” (Eur J Med Chem, 2014).
Values after ≈ are worked out from the molar mass of the structure shown.

Columns and labels:
Format in all cases: functional
[1] = test system: Mycobacterium tuberculosis; test: Antimicrobial activity against Mycobacterium tuberculosis
Method in brief: (§1)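 M. tuberculosis H37Rv was tested in Middlebrook 7H9 broth in a microplate Alamar Blue assay. Compounds were serially diluted on the plate to final concentrations of 100–0.2 µg/mL. Sealed plates were incubated at 37 °C for 5 days. A fresh 1:1 mix of Alamar Blue and 10% Tween 80 was then added, followed by 24 h more incubation. Blue wells were scored as no growth, pink as growth.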

[2] = test system: Mycolicibacterium phlei; test: Antimicrobial activity against Mycobacterium phlei after 5 days by microplate Alamar Blue assay; conditions: 120 h
Method in brief: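 Microplate Alamar Blue assay (MABA) in Middlebrook 7H9 broth, compounds serially diluted on plate to final 100–0.2 µg/mL. Plates sealed and incubated 37 °C for 5 days, then 1:1 Alamar Blue/10% Tween 80 added and incubated 24 h more. Blue scored as no growth, pink as growth.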

[3] = test system: Mycobacterium tuberculosis; test: Antimicrobial activity against Mycobacterium tuberculosis H37Rv after 5 days by microplate Alamar Blue assay; conditions: 120 h; method in brief: as §1
[4] = test system: A549; test: Cytotoxicity against human A549 cells after 24 hrs by MTT assay
Method in brief: (§2)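 Cells seeded at 2×10^4/well, incubated overnight, then exposed 24 h to test concentrations. MTT (5 mg/mL stock) added, 3 h at 37 °C; formazan dissolved in DMSO, absorbance 570 nm. Percent viability inhibition relative to untreated control; IC50 from linear regression of the dose-response line.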

[5] = Cytotoxicity against human MDA-MB cells after 24 hrs by MTT assay; method in brief: as §2
[6] = test system: Mycobacterium tuberculosis; test: Antimicrobial activity against Mycobacterium tuberculosis ATCC 27294 by microplate Alamar Blue assay; method in brief: as §1

Row | SMILES | MIC [1] [µg/mL] | MIC [2] [µg/mL] | MIC [3] [µg/mL] | MIC [4] [µg/mL] | MIC [5] [µg/mL] | MIC [6] [µg/mL]
1 | Cc1cc(=O)oc2cc(OCc3cn(Cc4cc(=O)oc5ccc6ccccc6c45)nn3)ccc12 | 6.25 (≈ 13.4 µM) | – | – | – | – | –
2 | Cc1cc(=O)oc2cc(OCc3cn(Cc4cc(=O)oc5cc(Cl)ccc45)nn3)ccc12 | 6.25 (≈ 13.9 µM) | – | – | – | – | –
3 | O=c1cc(COc2cccc(I)c2)c2cc(Br)ccc2o1 | – | 6.25 (≈ 13.7 µM) | 12.5 (≈ 27.3 µM) | 6.25 (≈ 13.7 µM) | 6.25 (≈ 13.7 µM) | –
4 | Cc1ccc2oc(=O)cc(COc3ccc(I)cc3)c2c1 | – | 12.5 (≈ 31.9 µM) | 12.5 (≈ 31.9 µM) | 12.5 (≈ 31.9 µM) | 12.5 (≈ 31.9 µM) | –
5 | Cc1ccc2c(COc3ccc(I)cc3)cc(=O)oc2c1 | – | 12.5 (≈ 31.9 µM) | 25 (≈ 63.7 µM) | 12.5 (≈ 31.9 µM) | 12.5 (≈ 31.9 µM) | –
6 | Cc1ccc2c(COc3ccc(I)cc3)cc(=O)oc2c1C | – | 12.5 (≈ 30.8 µM) | 12.5 (≈ 30.8 µM) | 12.5 (≈ 30.8 µM) | 12.5 (≈ 30.8 µM) | –
7 | COc1ccc2oc(=O)cc(COc3ccc(I)cc3)c2c1 | – | 12.5 (≈ 30.6 µM) | 25 (≈ 61.2 µM) | 6.25 (≈ 15.3 µM) | 25 (≈ 61.2 µM) | –
8 | COc1ccc2c(COc3ccc(I)cc3)cc(=O)oc2c1 | – | 12.5 (≈ 30.6 µM) | 25 (≈ 61.2 µM) | 6.25 (≈ 15.3 µM) | 25 (≈ 61.2 µM) | –
9 | O=c1cc(COc2ccc(I)cc2)c2c(ccc3ccccc32)o1 | – | 25 (≈ 58.4 µM) | 25 (≈ 58.4 µM) | 6.25 (≈ 14.6 µM) | 25 (≈ 58.4 µM) | –
10 | O=c1cc(COc2ccc(I)cc2)c2ccc3ccccc3c2o1 | – | 25 (≈ 58.4 µM) | 25 (≈ 58.4 µM) | 6.25 (≈ 14.6 µM) | 25 (≈ 58.4 µM) | –
11 | O=c1cc(COc2ccc(I)cc2)c2cc(Cl)ccc2o1 | – | 3.12 (≈ 7.57 µM) | 1.56 (≈ 3.78 µM) | 3.12 (≈ 7.57 µM) | 1.56 (≈ 3.78 µM) | –
12 | O=c1cc(COc2ccc(I)cc2)c2ccc(Cl)cc2o1 | – | 3.12 (≈ 7.57 µM) | 1.56 (≈ 3.78 µM) | 3.12 (≈ 7.57 µM) | 1.56 (≈ 3.78 µM) | –
13 | O=c1cc(COc2ccc(I)cc2)c2cc(Br)ccc2o1 | – | 6.25 (≈ 13.7 µM) | 6.25 (≈ 13.7 µM) | 3.12 (≈ 6.84 µM) | 3.12 (≈ 6.84 µM) | –
14 | O=C(N/N=C/c1cccc(O)c1)c1cc2ccccc2oc1=O | 50 (≈ 162 µM) | – | – | – | – | –
15 | Cc1cc(=O)oc2cc(OCc3cn(Cc4cc(=O)oc5ccc(Cl)cc45)nn3)ccc12 | 6.25 (≈ 13.9 µM) | – | – | – | – | –
16 | Cc1ccc2oc(=O)cc(COc3ccccc3I)c2c1 | – | > 100 | 12.5 (≈ 31.9 µM) | 50 (≈ 127 µM) | 12.5 (≈ 31.9 µM) | –
17 | Cc1ccc2c(COc3ccccc3I)cc(=O)oc2c1 | – | > 100 | 12.5 (≈ 31.9 µM) | 50 (≈ 127 µM) | 12.5 (≈ 31.9 µM) | –
18 | Cc1ccc2c(COc3ccccc3I)cc(=O)oc2c1C | – | 50 (≈ 123 µM) | 25 (≈ 61.5 µM) | 50 (≈ 123 µM) | 25 (≈ 61.5 µM) | –
19 | COc1ccc2oc(=O)cc(COc3ccccc3I)c2c1 | – | 50 (≈ 122 µM) | 12.5 (≈ 30.6 µM) | 25 (≈ 61.2 µM) | 25 (≈ 61.2 µM) | –

Row | SMILES | MIC [1] [µg/mL] | MIC [2] [µg/mL] | MIC [3] [µg/mL] | MIC [4] [µg/mL] | MIC [5] [µg/mL] | MIC [6] [µg/mL]
20 | COc1ccc2c(COc3ccccc3I)cc(=O)oc2c1 | – | 50 (≈ 122 µM) | 12.5 (≈ 30.6 µM) | 25 (≈ 61.2 µM) | 25 (≈ 61.2 µM) | –
21 | O=c1cc(COc2ccccc2I)c2c(ccc3ccccc32)o1 | – | 50 (≈ 117 µM) | 50 (≈ 117 µM) | 25 (≈ 58.4 µM) | 25 (≈ 58.4 µM) | –
22 | O=c1cc(COc2ccccc2I)c2ccc3ccccc3c2o1 | – | 50 (≈ 117 µM) | 50 (≈ 117 µM) | 25 (≈ 58.4 µM) | 25 (≈ 58.4 µM) | –
23 | O=c1cc(COc2ccccc2I)c2cc(Cl)ccc2o1 | – | 25 (≈ 60.6 µM) | 6.25 (≈ 15.1 µM) | 12.5 (≈ 30.3 µM) | 12.5 (≈ 30.3 µM) | –
24 | O=c1cc(COc2ccccc2I)c2ccc(Cl)cc2o1 | – | 25 (≈ 60.6 µM) | 6.25 (≈ 15.1 µM) | 12.5 (≈ 30.3 µM) | 12.5 (≈ 30.3 µM) | –
25 | O=c1cc(COc2ccccc2I)c2cc(Br)ccc2o1 | – | 50 (≈ 109 µM) | 6.25 (≈ 13.7 µM) | 12.5 (≈ 27.3 µM) | 12.5 (≈ 27.3 µM) | –
26 | Cc1ccc2oc(=O)cc(COc3cccc(I)c3)c2c1 | – | 12.5 (≈ 31.9 µM) | 25 (≈ 63.7 µM) | 25 (≈ 63.7 µM) | 25 (≈ 63.7 µM) | –
27 | Cc1ccc2c(COc3cccc(I)c3)cc(=O)oc2c1 | – | 12.5 (≈ 31.9 µM) | 25 (≈ 63.7 µM) | 25 (≈ 63.7 µM) | 25 (≈ 63.7 µM) | –
28 | Cc1ccc2c(COc3cccc(I)c3)cc(=O)oc2c1C | – | 25 (≈ 61.5 µM) | 25 (≈ 61.5 µM) | 25 (≈ 61.5 µM) | 25 (≈ 61.5 µM) | –
29 | COc1ccc2oc(=O)cc(COc3cccc(I)c3)c2c1 | – | 50 (≈ 122 µM) | 25 (≈ 61.2 µM) | 12.5 (≈ 30.6 µM) | 50 (≈ 122 µM) | –
30 | COc1ccc2c(COc3cccc(I)c3)cc(=O)oc2c1 | – | 50 (≈ 122 µM) | 25 (≈ 61.2 µM) | 12.5 (≈ 30.6 µM) | 50 (≈ 122 µM) | –
31 | O=c1cc(COc2cccc(I)c2)c2c(ccc3ccccc32)o1 | – | 25 (≈ 58.4 µM) | 25 (≈ 58.4 µM) | 12.5 (≈ 29.2 µM) | 50 (≈ 117 µM) | –
32 | O=c1cc(COc2cccc(I)c2)c2ccc3ccccc3c2o1 | – | 25 (≈ 58.4 µM) | 25 (≈ 58.4 µM) | 12.5 (≈ 29.2 µM) | 50 (≈ 117 µM) | –
33 | O=c1cc(COc2cccc(I)c2)c2cc(Cl)ccc2o1 | – | 6.25 (≈ 15.1 µM) | 12.5 (≈ 30.3 µM) | 6.25 (≈ 15.1 µM) | 6.25 (≈ 15.1 µM) | –
34 | O=c1cc(COc2cccc(I)c2)c2ccc(Cl)cc2o1 | – | 6.25 (≈ 15.1 µM) | 12.5 (≈ 30.3 µM) | 6.25 (≈ 15.1 µM) | 6.25 (≈ 15.1 µM) | –
35 | O=C(Cc1cc(=O)oc2cc(O)ccc12)N/N=C/c1cccc([N+](=O)[O-])c1 | – | – | – | – | – | 6.25 (≈ 17 µM)
36 | NC(=O)c1cnccn1 [PYRAZINAMIDE] | – | 3.12 (≈ 25.4 µM) | 3.12 (≈ 25.4 µM) | – | – | –
37 | CN[C@@H]1[C@H](O[C@H]2[C@H](O[C@H]3[C@H](O)[C@@H](O)[C@H](N=C(N)N)[C@@H](O)[C@@H]3N=C(N)N)O[C@@H](C)[C@]2(O)C=O)O[C@@H](CO)[C@H](O)[C@H]1O [STREPTOMYCIN] | – | 6.25 (≈ 10.7 µM) | 6.25 (≈ 10.7 µM) | – | – | –
